Source: ChEMBL document CHEMBL5058577, “EUbOPEN Chemogenomics Library 2 (Multiplex)” (2022)

Test system: HEK-293T
Assay: Multiplex assay against HEK293T
Assay type: toxicity, cell-based
Settings: human
Outline: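 Hoechst33342, BioTracker Green Microtubule Cytoskeleton Dye, MitoTracker Red and Annexin V Alexa Fluor 680 were added to live cells at seeding, and imaging on a CQ1 microscope at 37°C and 5% CO2 followed compound addition. Gating by CellPathfinder machine learning separated cells into Hoechst high-intensity objects or normal cells, then normal cells into healthy, pyknosed or fragmented nuclei, then pyknosed cells into mitotic or apoptotic. Per cents of healthy-nucleus cells are reported for the tubulin, mitochondrial-mass and membrane-permeability phenotypes.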

[1] = 12 h, 1 µM, compound concentration 1 uM, replicate 1
[2] = 12 h, 1 µM, compound concentration 1 uM, replicate 2
[3] = 12 h, 10 µM, compound concentration 10 uM, replicate 1
[4] = 12 h, 10 µM, compound concentration 10 uM, replicate 2
[5] = 24 h, 1 µM, compound concentration 1 uM, replicate 1
[6] = 24 h, 1 µM, compound concentration 1 uM, replicate 2
[7] = 24 h, 10 µM, compound concentration 10 uM, replicate 1
[8] = 24 h, 10 µM, compound concentration 10 uM, replicate 2
[9] = 48 h, 1 µM, compound concentration 1 uM, replicate 1
[10] = 48 h, 1 µM, compound concentration 1 uM, replicate 2
[11] = 48 h, 10 µM, compound concentration 10 uM, replicate 1
[12] = 48 h, 10 µM, compound concentration 10 uM, replicate 2

## N#Cc1c(Oc2cccc(OS(=O)(=O)CCCC(F)(F)F)c2)cccc1C(F)(F)F
[1]
  Population Apoptotic (%): 35%
  Population Fragmented Nuclei (%): 4%
  Population Healthy Nuclei (%): 86%
  Population Hoechst High Intensity Objects (%): 5%
  Population Membrane Permeable-Phenotype (%): 0%
  Population Mitochondria Different-Phenotype (%): 46%
  Population Mitotic Cells (%): 65%
  Population Normal (%): 94%
  Population Pyknosed Nuclei (%): 8%
  Population Tubulin-Different-Phenotype (%): 38%
  Total Cell Count: 490
[2]
  Population Apoptotic (%): 63%
  Population Fragmented Nuclei (%): 6%
  Population Healthy Nuclei (%): 75%
  Population Hoechst High Intensity Objects (%): 11%
  Population Mitochondria Different-Phenotype (%): 60%
  Population Mitotic Cells (%): 36%
  Population Normal (%): 88%
  Population Pyknosed Nuclei (%): 17%
  Population Tubulin-Different-Phenotype (%): 28%
  Total Cell Count: 349
[3]
  Population Apoptotic (%): 42%
  Population Fragmented Nuclei (%): 8%
  Population Healthy Nuclei (%): 65%
  Population Hoechst High Intensity Objects (%): 10%
  Population Membrane Permeable-Phenotype (%): 0%
  Population Mitochondria Different-Phenotype (%): 74%
  Population Mitotic Cells (%): 57%
  Population Normal (%): 89%
  Population Pyknosed Nuclei (%): 25%
  Population Tubulin-Different-Phenotype (%): 65%
  Total Cell Count: 290
[4]
  Population Apoptotic (%): 44%
  Population Fragmented Nuclei (%): 6%
  Population Healthy Nuclei (%): 64%
  Population Hoechst High Intensity Objects (%): 40%
  Population Mitochondria Different-Phenotype (%): 81%
  Population Mitotic Cells (%): 55%
  Population Normal (%): 59%
  Population Pyknosed Nuclei (%): 28%
  Population Tubulin-Different-Phenotype (%): 58%
  Total Cell Count: 318
[5]
  Population Apoptotic (%): 28%
  Population Fragmented Nuclei (%): 10%
  Population Healthy Nuclei (%): 77%
  Population Hoechst High Intensity Objects (%): 3%
  Population Membrane Permeable-Phenotype (%): 0%
  Population Mitochondria Different-Phenotype (%): 34%
  Population Mitotic Cells (%): 71%
  Population Normal (%): 96%
  Population Pyknosed Nuclei (%): 12%
  Population Tubulin-Different-Phenotype (%): 26%
  Total Cell Count: 654
[6]
  Population Apoptotic (%): 60%
  Population Fragmented Nuclei (%): 8%
  Population Healthy Nuclei (%): 81%
  Population Hoechst High Intensity Objects (%): 9%
  Population Mitochondria Different-Phenotype (%): 48%
  Population Mitotic Cells (%): 40%
  Population Normal (%): 90%
  Population Pyknosed Nuclei (%): 9%
  Population Tubulin-Different-Phenotype (%): 20%
  Total Cell Count: 412
[7]
  Population Apoptotic (%): 43%
  Population Fragmented Nuclei (%): 9%
  Population Healthy Nuclei (%): 77%
  Population Hoechst High Intensity Objects (%): 13%
  Population Membrane Permeable-Phenotype (%): 0%
  Population Mitochondria Different-Phenotype (%): 66%
  Population Mitotic Cells (%): 56%
  Population Normal (%): 86%
  Population Pyknosed Nuclei (%): 13%
  Population Tubulin-Different-Phenotype (%): 56%
  Total Cell Count: 338
[8]
  Population Apoptotic (%): 45%
  Population Fragmented Nuclei (%): 10%
  Population Healthy Nuclei (%): 61%
  Population Hoechst High Intensity Objects (%): 47%
  Population Mitochondria Different-Phenotype (%): 68%
  Population Mitotic Cells (%): 54%
  Population Normal (%): 52%
  Population Pyknosed Nuclei (%): 27%
  Population Tubulin-Different-Phenotype (%): 41%
  Total Cell Count: 312
[9]
  Population Apoptotic (%): 20%
  Population Fragmented Nuclei (%): 13%
  Population Healthy Nuclei (%): 81%
  Population Hoechst High Intensity Objects (%): 1%
  Population Membrane Permeable-Phenotype (%): 1%
  Population Mitochondria Different-Phenotype (%): 21%
  Population Mitotic Cells (%): 79%
  Population Normal (%): 98%
  Population Pyknosed Nuclei (%): 5%
  Population Tubulin-Different-Phenotype (%): 15%
  Total Cell Count: 986
[10]
  Population Apoptotic (%): 56%
  Population Fragmented Nuclei (%): 12%
  Population Healthy Nuclei (%): 82%
  Population Hoechst High Intensity Objects (%): 5%
  Population Membrane Permeable-Phenotype (%): 0%
  Population Mitochondria Different-Phenotype (%): 23%
  Population Mitotic Cells (%): 43%
  Population Normal (%): 94%
  Population Tubulin-Different-Phenotype (%): 13%
  Total Cell Count: 568
[11]
  Population Apoptotic (%): 44%
  Population Fragmented Nuclei (%): 11%
  Population Healthy Nuclei (%): 78%
  Population Hoechst High Intensity Objects (%): 5%
  Population Membrane Permeable-Phenotype (%): 0%
  Population Mitochondria Different-Phenotype (%): 44%
  Population Mitotic Cells (%): 55%
  Population Normal (%): 94%
  Population Pyknosed Nuclei (%): 10%
  Population Tubulin-Different-Phenotype (%): 29%
  Total Cell Count: 464
[12]
  Population Apoptotic (%): 58%
  Population Healthy Nuclei (%): 69%
  Population Hoechst High Intensity Objects (%): 24%
  Population Mitochondria Different-Phenotype (%): 47%
  Population Mitotic Cells (%): 41%
  Population Normal (%): 75%
  Population Pyknosed Nuclei (%): 18%
  Population Tubulin-Different-Phenotype (%): 23%
  Total Cell Count: 363
